Data on 6 compounds can be found in ChEMBL document CHEMBL4680156, “Discovery of novel pyrido-pyrrolidine hybrid compounds as alpha-glucosidase inhibitors and alternative agent for control of type 1 diabetes” (Eur J Med Chem, 2020).

Calls of active or inactive are those of the source. The rule behind the calls is not given here.

The nature of data set [1]: Inhibition of Saccharomyces cerevisiae alpha-glucosidase using PNPG as substrate incubated for 10 mins by spectrophotometric method.
Data set [2] relates to Rattus norvegicus. Briefly: Antidiabetic activity against STZ-induced type 1 diabetic Sprague-Dawley rat model assessed as decrease in fasting blood glucose level at 60 mg/kg, po administered once daily for 28 days. The class given is functional, organism-based. Particulars: time 28.0 day. In short, it runs like this:
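Male Sprague-Dawley rats (250–320 g, 8–10 weeks) were given STZ 70 mg/kg ip once in 0.1 mmol/L citrate buffer, pH 4.5. Rats with random glucose >125 mg/dl at 4 days were counted diabetic. Dosing was 60 mg/kg in 0.5% saline by gavage once daily for 4 weeks, n=6 per group. After a 6 h fast, tail blood glucose was read by glucometer. Data are mean ± SD; 2-way ANOVA.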

Data set [3] can be described thus: Toxicity in STZ-treated diabetic Sprague-Dawley rat model assessed as decrease in body weight at 60 mg/kg, po administered once daily for 28 days. The class given is organism-based. The note with it: in vivo, 672 h, time 28 day. In outline: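 Male Sprague-Dawley rats (250–320 g, 8–10 weeks) were made diabetic with a single STZ dose (70 mg/kg ip in 0.1 mmol/L citrate buffer, pH 4.5). Random glucose above 125 mg/dl defined diabetes. Dosing was 60 mg/kg in 0.5% saline by gastric gavage once daily for 4 weeks, n=6 per group, with vehicle controls. Body weight was recorded before and after treatment; mean ± SD, 2-way ANOVA.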

In data set [4] the test system is Rattus norvegicus. In words: Decrease in post prandial glucose level in type 1 diabetic Sprague-Dawley rat model at 60 mg/kg, po administered once daily for 28 days. The note with it: time 28.0 day.
Data set [5] in a line: Inhibition of Saccharomyces cerevisiae alpha-glucosidase assessed as reduction in p-nitrophenol release using p-nitrophenyl glycoside as substrate by spectrophotometric analysis.
Data set [6] is described as follows: Inhibition of Wistar rat intestinal maltase assessed as reduction in released D-glucose level using maltose as substrate by colorimetric assay. The data set is classed as tissue-based, Intestine.
Data set [7] addresses T1, Alpha-mannosidase (Canavalia ensiformis) (UniProt C0HJB3).
T1 sequence (whole entry): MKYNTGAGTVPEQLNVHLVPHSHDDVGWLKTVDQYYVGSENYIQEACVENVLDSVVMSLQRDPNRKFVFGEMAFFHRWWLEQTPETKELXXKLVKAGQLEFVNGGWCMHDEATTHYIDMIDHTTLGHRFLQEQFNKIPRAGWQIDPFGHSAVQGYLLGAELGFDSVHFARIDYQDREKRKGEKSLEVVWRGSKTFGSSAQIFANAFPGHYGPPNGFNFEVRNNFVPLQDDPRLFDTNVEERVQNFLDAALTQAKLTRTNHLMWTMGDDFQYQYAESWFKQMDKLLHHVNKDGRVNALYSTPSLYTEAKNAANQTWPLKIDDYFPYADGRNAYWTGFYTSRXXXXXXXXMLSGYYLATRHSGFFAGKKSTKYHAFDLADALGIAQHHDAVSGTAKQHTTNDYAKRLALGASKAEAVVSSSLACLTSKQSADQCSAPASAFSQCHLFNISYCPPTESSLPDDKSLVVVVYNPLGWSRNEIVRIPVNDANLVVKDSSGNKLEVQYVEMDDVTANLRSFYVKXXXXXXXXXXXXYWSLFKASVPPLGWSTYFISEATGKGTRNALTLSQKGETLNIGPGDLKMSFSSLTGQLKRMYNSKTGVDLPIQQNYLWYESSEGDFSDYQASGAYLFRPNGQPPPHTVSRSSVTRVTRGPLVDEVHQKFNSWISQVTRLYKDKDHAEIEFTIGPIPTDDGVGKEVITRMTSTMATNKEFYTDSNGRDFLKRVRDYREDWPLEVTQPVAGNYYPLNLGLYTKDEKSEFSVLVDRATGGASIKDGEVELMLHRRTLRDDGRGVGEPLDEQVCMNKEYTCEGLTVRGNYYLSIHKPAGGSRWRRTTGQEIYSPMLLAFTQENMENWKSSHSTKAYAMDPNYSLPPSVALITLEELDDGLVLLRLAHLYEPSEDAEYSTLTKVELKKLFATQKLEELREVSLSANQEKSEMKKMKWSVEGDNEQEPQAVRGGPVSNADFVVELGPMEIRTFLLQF
Briefly: Inhibition of jack bean alpha-mannosidase at 1 mM using […] as substrate incubated for 10 mins by spectrophotometric method.

Data set [8] is described as follows: Inhibition of Saccharomyces cerevisiae alpha-glucosidase using pNPG as substrate preincubated for 15 mins followed by substrate addition and measured after 30 mins by spectrophotometric analysis.
Data set [9] is described as follows: Non-competitive inhibition of rat intestinal alpha-glucosidase. The data set is classed as tissue-based, Intestine.
The target in data set [10] is T2, Tissue alpha-L-fucosidase (Bos taurus, UniProt Q2KIM0).
T2 sequence (Q2KIM0 whole entry): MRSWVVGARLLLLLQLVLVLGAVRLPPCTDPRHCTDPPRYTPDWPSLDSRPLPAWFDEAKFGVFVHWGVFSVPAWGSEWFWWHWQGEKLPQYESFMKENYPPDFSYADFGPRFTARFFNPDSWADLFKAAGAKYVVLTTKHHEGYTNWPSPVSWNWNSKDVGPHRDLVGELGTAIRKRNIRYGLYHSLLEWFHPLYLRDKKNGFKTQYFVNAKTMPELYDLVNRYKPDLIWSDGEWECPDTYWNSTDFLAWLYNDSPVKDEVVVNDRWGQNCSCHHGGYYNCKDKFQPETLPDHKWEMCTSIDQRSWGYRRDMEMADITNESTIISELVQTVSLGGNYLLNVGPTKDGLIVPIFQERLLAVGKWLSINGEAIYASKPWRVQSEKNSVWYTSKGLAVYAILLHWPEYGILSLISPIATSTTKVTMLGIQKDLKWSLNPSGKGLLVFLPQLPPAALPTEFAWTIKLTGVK
In words: Inhibition of bovine kidney alpha-fucosidase using […] as substrate incubated for 10 mins by spectrophotometric method.

Another data set concerns the target T3, Alpha-mannosidase (Canavalia ensiformis, UniProt C0HJB3).
T3 sequence (C0HJB3 whole entry): T1 sequence (whole entry)
Briefly: Inhibition of jack bean alpha-mannosidase using […] as substrate incubated for 10 mins by spectrophotometric method.

The nature of data set [11]: Inhibition of fungi maltase. In outline: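 Yeast α-glucosidase, 0.1 IU per well, was added to 2 mM 4-nitrophenyl α-D-glucopyranoside in 10 mM potassium phosphate pH 7.2, with compound from DMSO at 2–10 μM. Plates ran 10 min at 37 °C and were read at 430 nm. Inhibition was calculated against a buffer control, and IC50 came from three independent assays run in triplicate.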

Data set [12] can be described thus: Inhibition of rice alpha-glucosidase. Set-up: species or system Oryza sativa.
Data set [13] in a line: Inhibition of Saccharomyces cerevisiae alpha-glucosidase assessed as reduction in p-nitrophenol liberation using PNPG as substrate preincubated with substrate for 5 mins followed by incubation with enzyme for 5 mins.

The compound `C[C@H]1O[C@H](O[C@H]2[C@H](O)[C@@H](O)[C@@H](O[C@H]3[C@H](O)[C@@H](O)C(O)O[C@@H]3CO)O[C@@H]2CO)[C@H](O)[C@@H](O)[C@@H]1N[C@H]1C=C(CO)[C@@H](O)[C@H](O)[C@H]1O` (some centres undefined) [ACARBOSE] showed an IC50 in [1] of 2.1 µM. Also, the result in the data set with Rattus norvegicus [2] was Active. Moreover, the Activity result in [3] is given as “Non-Toxic”. For the same compound, in the data set on Rattus norvegicus [4], the inhibition result was “inactive”.
As to `OC[C@H]1NC[C@@H](O)[C@@H]1O`, the results for the IC50 in data set [5], in data set [6] and in data set [1] were 0.15 µM, 5.8 µM and 58 µM, respectively. Moreover, in data set [7], the inhibition is less than 50%.
With `CCCCCCCCn1cnc2cc(N)c(-c3ccccc3O)cc21`, the IC50 in data set [8] came to 0.16 µM; in data set [1], 5.03 µM. In [7], this compound displayed an inhibition of less than 50%.
With `CCC/C=C1/OC(=O)c2ccccc21` [(E)-BUTYLIDENEPHTHALIDE], the Ki in data set [9] is 4.86 µM. Further, the IC50 in [1] is 7.15 µM; in [10], 82 µM; at Alpha-mannosidase it was 41 µM.
Regarding `OC[C@@H]1[C@@H](O)[C@H](O)[C@H]2[C@H](O)[C@@H](O)CN21` [CASUARINE], the IC50 in [11] is 0.7 µM; in data set [12], 1.2 µM; in [1] it was 41.1 µM; in data set [10], 82 µM; at Alpha-mannosidase it was 51 µM.
With `O=c1c(-c2ccc(O)cc2)coc2cc(O)cc(O)c12` [GENISTEIN], the IC50 in data set [13] is 7 µM; in data set [1], 81 µM; in data set [10], 54 µM; at Alpha-mannosidase, 49 µM.
